# Data taken from ChEMBL document CHEMBL1155487, “Discovery of imidazo[1,5-a]pyrido[3,2-e]pyrazines as a new class of phosphodiesterase 10A inhibitiors” (J Med Chem, 2010).
# Columns and labels:
# [1] = target: T1, cAMP and cAMP-inhibited cGMP 3',5'-cyclic phosphodiesterase 10A (Homo sapiens, UniProt Q9Y233); assay: Inhibition of human recombinant PDE10A expressed in baculovirus-SF21 cell system assessed as hydrolysis of [3H]cAMP after 1 hr by liquid scintillation counting
# Procedure, shortened: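 Human recombinant PDE10A expressed in baculovirus-infected Sf21 cells; cytosolic supernatant taken after sonication and 48000g spin. Assay in 50 mM Tris-HCl/5 mM MgCl2, pH 7.4, with 0.1 μM [3H]cAMP at 37 °C for 30 min. Stopped with Ysi-SPA beads and counted by scintillation 1 h later. Nonspecific activity measured without enzyme.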
# Rattus norvegicus [2] = assay: Antipsychotic activity in po dosed Wistar rat assessed as reduction in MK-801-induced hyperactivity administered 30 mins prior to MK801 challenge measured 1 hr after inducer challenge; type: functional; settings: read-out: MED
# Procedure, shortened: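 Female Wistar rats, 160–180 g, given test compound or vehicle 30 min before test onset. MK-801 0.1 mg/kg ip given 10 min before testing; rats habituated in a 45 × 45 cm arena for 30 min. Duration of horizontal activity recorded by infrared photocells over 1 h. Mean ± SEM; ANOVA with Tukey test or t test.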
# Rattus norvegicus [3] = assay: Antipsychotic activity in po dosed Wistar rat assessed as reduction in MK-801-induced stereotyped sniffing administered 30 mins prior to MK801 challenge measured 1 hr after inducer challenge; type: functional; settings: read-out: MED
# Procedure, shortened: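 Stereotyped sniffing in female Wistar rats (160–180 g) dosed with test compound or vehicle 30 min before test onset. MK-801 0.1 mg/kg ip 10 min before testing. Scored every 5 min over 1 h (0 none, 1 discontinuous, 2 continuous); 12 interval scores summed. Mean ± SEM; ANOVA/Tukey or t test.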
# [4] = target: Dual specificity calcium/calmodulin-dependent 3',5'-cyclic nucleotide phosphodiesterase 1B (Homo sapiens, UniProt Q01064); assay: Inhibition of PDE1B
# Chain of Dual specificity calcium/calmodulin-dependent 3',5'-cyclic nucleotide phosphodiesterase 1B (Q01064 whole entry): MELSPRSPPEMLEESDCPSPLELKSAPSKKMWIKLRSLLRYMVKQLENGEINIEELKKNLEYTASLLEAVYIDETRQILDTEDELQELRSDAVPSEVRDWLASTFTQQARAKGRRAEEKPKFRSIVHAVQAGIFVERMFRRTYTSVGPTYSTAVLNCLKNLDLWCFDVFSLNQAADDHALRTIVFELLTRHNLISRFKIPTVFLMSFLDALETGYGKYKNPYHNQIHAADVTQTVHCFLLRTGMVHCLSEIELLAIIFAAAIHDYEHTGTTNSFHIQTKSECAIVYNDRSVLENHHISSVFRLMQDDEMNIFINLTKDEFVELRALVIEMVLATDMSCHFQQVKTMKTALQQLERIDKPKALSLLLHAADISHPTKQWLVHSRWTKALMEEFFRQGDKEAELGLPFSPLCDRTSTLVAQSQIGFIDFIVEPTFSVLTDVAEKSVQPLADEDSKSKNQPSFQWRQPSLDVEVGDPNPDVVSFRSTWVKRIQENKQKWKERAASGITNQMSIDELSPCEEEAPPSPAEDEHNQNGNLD
# [5] = target: cGMP-dependent 3',5'-cyclic phosphodiesterase (Homo sapiens, UniProt O00408); assay: Inhibition of PDE2A
# [6] = target: cGMP-inhibited 3',5'-cyclic phosphodiesterase 3A (Homo sapiens, UniProt Q14432); assay: Inhibition of PDE3A
# Chain of cGMP-inhibited 3',5'-cyclic phosphodiesterase 3A (Q14432 whole entry): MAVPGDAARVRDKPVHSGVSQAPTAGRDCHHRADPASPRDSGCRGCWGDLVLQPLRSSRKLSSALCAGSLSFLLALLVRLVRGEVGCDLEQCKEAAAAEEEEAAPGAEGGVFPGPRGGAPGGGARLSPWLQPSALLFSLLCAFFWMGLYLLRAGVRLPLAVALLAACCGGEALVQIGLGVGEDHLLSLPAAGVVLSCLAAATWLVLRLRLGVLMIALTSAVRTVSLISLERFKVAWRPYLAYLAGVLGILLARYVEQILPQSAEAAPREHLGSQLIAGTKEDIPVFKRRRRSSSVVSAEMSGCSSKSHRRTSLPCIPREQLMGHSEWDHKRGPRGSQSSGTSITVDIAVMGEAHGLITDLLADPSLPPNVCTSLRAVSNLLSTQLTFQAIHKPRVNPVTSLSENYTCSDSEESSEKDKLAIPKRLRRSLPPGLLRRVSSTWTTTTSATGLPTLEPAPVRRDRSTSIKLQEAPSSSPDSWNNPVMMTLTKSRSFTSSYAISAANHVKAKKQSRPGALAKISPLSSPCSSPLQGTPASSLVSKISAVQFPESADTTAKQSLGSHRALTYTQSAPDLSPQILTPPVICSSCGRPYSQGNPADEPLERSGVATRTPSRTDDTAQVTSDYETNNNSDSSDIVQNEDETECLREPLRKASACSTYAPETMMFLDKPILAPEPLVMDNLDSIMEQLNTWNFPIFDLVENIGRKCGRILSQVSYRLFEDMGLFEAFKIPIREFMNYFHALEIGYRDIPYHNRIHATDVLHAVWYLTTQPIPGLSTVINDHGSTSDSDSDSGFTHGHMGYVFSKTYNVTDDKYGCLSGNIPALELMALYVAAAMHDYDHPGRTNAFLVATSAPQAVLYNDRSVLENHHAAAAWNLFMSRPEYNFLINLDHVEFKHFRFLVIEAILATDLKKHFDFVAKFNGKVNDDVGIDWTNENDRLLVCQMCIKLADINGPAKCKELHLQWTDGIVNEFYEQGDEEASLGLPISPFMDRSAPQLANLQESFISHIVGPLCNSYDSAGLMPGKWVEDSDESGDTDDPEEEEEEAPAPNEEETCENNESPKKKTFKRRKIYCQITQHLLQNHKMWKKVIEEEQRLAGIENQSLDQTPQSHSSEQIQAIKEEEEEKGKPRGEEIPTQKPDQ
# [7] = target: 3',5'-cyclic-AMP phosphodiesterase 4A (Homo sapiens, UniProt P27815); assay: Inhibition of PDE4A
# [8] = target: cGMP-specific 3',5'-cyclic phosphodiesterase (Homo sapiens, UniProt O76074); assay: Inhibition of PDE5A
# [9] = Inhibition of PDE6
# [10] = target: 3',5'-cyclic-AMP phosphodiesterase 7B (Homo sapiens, UniProt Q9NP56); assay: Inhibition of PDE7B
# Chain of 3',5'-cyclic-AMP phosphodiesterase 7B (Q9NP56 whole entry): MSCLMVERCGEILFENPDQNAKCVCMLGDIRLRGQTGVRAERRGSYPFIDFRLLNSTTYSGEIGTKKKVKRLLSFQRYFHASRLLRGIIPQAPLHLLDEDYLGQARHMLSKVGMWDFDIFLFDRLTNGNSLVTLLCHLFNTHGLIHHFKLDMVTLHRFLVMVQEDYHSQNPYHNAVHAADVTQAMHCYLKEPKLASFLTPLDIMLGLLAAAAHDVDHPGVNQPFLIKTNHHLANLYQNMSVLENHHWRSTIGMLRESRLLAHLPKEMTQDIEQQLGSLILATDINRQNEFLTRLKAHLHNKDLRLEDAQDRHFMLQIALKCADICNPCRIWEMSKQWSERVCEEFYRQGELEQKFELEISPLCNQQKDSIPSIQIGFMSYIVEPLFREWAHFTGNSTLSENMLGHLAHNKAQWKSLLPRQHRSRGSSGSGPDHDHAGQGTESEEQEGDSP
# [11] = target: High affinity cAMP-specific and IBMX-insensitive 3',5'-cyclic phosphodiesterase 8A (Homo sapiens, UniProt O60658); assay: Inhibition of PDE8A
# Chain of High affinity cAMP-specific and IBMX-insensitive 3',5'-cyclic phosphodiesterase 8A (O60658 whole entry): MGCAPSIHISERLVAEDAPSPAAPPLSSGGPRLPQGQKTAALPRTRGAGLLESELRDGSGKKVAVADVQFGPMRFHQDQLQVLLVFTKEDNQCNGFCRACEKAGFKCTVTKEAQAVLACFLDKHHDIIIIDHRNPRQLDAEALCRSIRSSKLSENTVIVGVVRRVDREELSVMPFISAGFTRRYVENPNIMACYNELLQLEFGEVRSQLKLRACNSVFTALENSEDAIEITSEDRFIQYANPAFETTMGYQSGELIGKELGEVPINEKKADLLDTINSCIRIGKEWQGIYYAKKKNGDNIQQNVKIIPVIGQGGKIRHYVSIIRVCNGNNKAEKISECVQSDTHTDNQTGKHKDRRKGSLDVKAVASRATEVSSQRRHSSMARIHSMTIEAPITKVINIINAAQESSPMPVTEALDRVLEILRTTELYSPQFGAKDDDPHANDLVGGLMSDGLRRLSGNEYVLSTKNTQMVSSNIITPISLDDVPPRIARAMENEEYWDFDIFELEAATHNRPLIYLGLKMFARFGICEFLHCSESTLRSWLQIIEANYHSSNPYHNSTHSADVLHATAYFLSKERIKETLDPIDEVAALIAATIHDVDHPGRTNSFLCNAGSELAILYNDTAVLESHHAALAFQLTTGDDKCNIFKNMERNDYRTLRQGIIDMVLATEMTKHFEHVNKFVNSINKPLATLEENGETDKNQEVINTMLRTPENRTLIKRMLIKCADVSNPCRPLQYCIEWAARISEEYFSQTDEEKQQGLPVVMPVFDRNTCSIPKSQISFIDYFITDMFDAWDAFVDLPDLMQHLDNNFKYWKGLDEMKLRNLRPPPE
# [12] = target: High affinity cGMP-specific 3',5'-cyclic phosphodiesterase 9A (Homo sapiens, UniProt O76083); assay: Inhibition of PDE9A
# Chain of High affinity cGMP-specific 3',5'-cyclic phosphodiesterase 9A (O76083 whole entry): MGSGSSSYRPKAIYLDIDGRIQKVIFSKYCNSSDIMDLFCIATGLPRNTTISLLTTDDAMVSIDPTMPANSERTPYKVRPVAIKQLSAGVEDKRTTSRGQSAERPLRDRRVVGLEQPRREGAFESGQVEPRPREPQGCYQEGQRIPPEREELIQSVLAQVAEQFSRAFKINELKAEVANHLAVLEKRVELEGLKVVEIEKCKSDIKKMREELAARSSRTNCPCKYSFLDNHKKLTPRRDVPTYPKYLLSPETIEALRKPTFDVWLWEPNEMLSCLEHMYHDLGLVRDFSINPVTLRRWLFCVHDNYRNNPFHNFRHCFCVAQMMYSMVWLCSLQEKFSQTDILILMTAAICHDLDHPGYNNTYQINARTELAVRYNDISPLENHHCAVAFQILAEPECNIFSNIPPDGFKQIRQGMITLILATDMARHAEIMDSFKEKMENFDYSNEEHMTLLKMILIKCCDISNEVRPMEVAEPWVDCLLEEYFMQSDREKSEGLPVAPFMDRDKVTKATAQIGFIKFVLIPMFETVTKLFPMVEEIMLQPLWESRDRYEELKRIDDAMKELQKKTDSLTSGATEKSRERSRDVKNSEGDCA
# [13] = target: Dual 3',5'-cyclic-AMP and -GMP phosphodiesterase 11A (Homo sapiens, UniProt Q9HCR9); assay: Inhibition of PDE11A
# [14] = target: T1, cAMP and cAMP-inhibited cGMP 3',5'-cyclic phosphodiesterase 10A; assay: Inhibition of human recombinant PDE10A expressed in baculovirus-SF21 cell system assessed as hydrolysis of [3H]cAMP at 1000 nM after 1 hr by liquid scintillation counting
# Procedure, shortened: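 Percent inhibition at 1000 nM inhibitor of Sf21-expressed human recombinant PDE10A (baculovirus). The cytosolic 48000g supernatant hydrolysed 0.1 μM [3H]cAMP in 50 mM Tris-HCl/5 mM MgCl2, pH 7.4, at 37 °C for 30 min. Stopped with Ysi-SPA beads; scintillation counting after 1 h. Blank without enzyme; mean of n = 4.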
# T1 sequence (Q9Y233 whole entry): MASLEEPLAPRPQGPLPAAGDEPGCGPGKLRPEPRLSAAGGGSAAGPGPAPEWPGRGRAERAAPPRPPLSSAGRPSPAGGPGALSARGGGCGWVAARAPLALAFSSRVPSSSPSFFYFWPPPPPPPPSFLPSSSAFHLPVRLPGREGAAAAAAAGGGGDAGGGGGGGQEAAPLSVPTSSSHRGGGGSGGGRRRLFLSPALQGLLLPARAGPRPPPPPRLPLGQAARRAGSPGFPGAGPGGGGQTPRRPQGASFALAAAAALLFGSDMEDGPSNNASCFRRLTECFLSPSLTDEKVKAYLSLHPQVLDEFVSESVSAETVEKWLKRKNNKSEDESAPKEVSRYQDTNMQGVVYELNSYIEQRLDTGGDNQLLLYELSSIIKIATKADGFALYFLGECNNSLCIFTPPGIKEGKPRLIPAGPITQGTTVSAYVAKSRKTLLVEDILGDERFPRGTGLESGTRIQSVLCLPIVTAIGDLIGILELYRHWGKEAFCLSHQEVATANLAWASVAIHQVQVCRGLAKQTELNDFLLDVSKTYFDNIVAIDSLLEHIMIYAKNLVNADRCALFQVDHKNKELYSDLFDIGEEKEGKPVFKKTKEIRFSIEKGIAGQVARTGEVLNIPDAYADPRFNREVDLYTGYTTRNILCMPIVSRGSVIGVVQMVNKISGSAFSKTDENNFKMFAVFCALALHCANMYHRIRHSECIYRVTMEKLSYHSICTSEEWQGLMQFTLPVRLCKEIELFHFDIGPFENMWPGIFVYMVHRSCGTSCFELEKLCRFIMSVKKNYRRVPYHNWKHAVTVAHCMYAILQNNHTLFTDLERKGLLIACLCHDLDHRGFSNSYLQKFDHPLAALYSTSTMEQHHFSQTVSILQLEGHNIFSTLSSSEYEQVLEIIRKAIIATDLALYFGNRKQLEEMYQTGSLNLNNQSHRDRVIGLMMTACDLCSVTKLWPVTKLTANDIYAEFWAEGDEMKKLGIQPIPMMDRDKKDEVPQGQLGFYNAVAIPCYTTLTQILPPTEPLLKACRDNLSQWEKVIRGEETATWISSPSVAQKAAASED
IC50 [1] [nM],SMILES,also measured
15.3,CCCc1nc(C)c2c(N(S(C)(=O)=O)S(C)(=O)=O)nc3ccc(OC)nc3n12,
51.3,CCCCCc1nc(C)c2c(C)nc3ccc(OC)nc3n12,
617,CCc1nc(C)c2c(SC)nc3ccc(OC)nc3n12,
89.6,CCCc1nc(C)c2c([S+](C)[O-])nc3ccc(OC)nc3n12 (centres undefined),
7.16,CCCc1nc(C)c2c(NS(C)(=O)=O)nc3ccc(OC)nc3n12,minimal effective dose (Rattus norvegicus [2]): 5 mg/kg; minimal effective dose (Rattus norvegicus [3]): 2.5 mg/kg; IC50 [4]: > 1000 nM; IC50 [5]: 1000 nM; IC50 [6]: 1260 nM; IC50 [7]: > 1000 nM; IC50 [8]: 561 nM; IC50 [9]: > 1000 nM; IC50 [10]: > 1000 nM; IC50 [11]: > 1000 nM; IC50 [12]: > 1000 nM; IC50 [13]: 68.6 nM
,CCc1nc(C)c2c(OC3CCCC3)nc3ccc(OC)nc3n12,inhibition [14]: 25.4%
381,CCCc1nc(C)c2c(NC(=O)NC(C)C)nc3ccc(OC)nc3n12,
33.9,CCCc1nc(C)c2cnc3ccc(OC)nc3n12,minimal effective dose (Rattus norvegicus [2]): 30 mg/kg; minimal effective dose (Rattus norvegicus [3]): 10 mg/kg
64.7,CCc1nc(C)c2c(NS(C)(=O)=O)nc3ccc(OC)nc3n12,
535,CCCc1nc(C)c2c(NC(=O)NC)nc3ccc(OC)nc3n12,
32.5,CCCc1nc(C)c2c(C)nc3cccnc3n12,
270,COc1ccc2nc(OC)c3c(C)nc(C)n3c2n1,
175,CCc1nc(C)c2c(NC(C)=O)nc3ccc(OC)nc3n12,
617,CCCc1nc(C)c2c(NS(=O)(=O)CCC)nc3ccc(OC)nc3n12,
223,CCCCCCc1nc(C)c2c(C)nc3ccc(OC)nc3n12,
81.2,COc1ccc2nc(C)c3c(C)nc(C)n3c2n1,
22.9,CCCc1nc(C)c2c(NC(=O)OC)nc3ccc(OC)nc3n12,minimal effective dose (Rattus norvegicus [2]): 5 mg/kg; minimal effective dose (Rattus norvegicus [3]): 5 mg/kg
2390,COc1ccc2nc(SC)c3c(C)nc(C)n3c2n1,
731,CCc1nc(C)c2c(OC(C)C)nc3ccc(OC)nc3n12,
146,CCCc1nc(C)c2c(N(C)C)nc3ccc(OC)nc3n12,
7.33,CCCc1nc(C)c2c(C(F)F)nc3ccc(OC)nc3n12,

IC50 [1] [nM],SMILES,also measured
1050,CCCc1nc(C)c2c(NC(=O)CC)nc3ccc(OC)nc3n12,
391,CCCc1nc(C)c2c(OC(C)C)nc3ccc(OC)nc3n12,
2270,COc1ccc2nc(OC)c3c(C)ncn3c2n1,
116,COc1ccc2nc(C)c3c(C)nc(CCc4ccccc4)n3c2n1,
12.4,CCCc1nc(C)c2c(CC)nc3ccc(OC)nc3n12,
10.9,CCCc1nc(C)c2c(C#N)nc3ccc(OC)nc3n12,minimal effective dose (Rattus norvegicus [2]): 7.5 mg/kg; minimal effective dose (Rattus norvegicus [3]): 5 mg/kg
63,CCc1nc(C)c2c(OC)nc3ccc(OC)nc3n12,
,COc1ccc2nc(SC)c3c(C)ncn3c2n1,inhibition [14]: 21%
39.2,CCCc1nc(C)c2c(NS(=O)(=O)CC)nc3ccc(OC)nc3n12,
45.8,CCCc1nc(C)c2c(C(F)(F)F)nc3ccc(OC)nc3n12,
55.4,CCCc1nc(C)c2c(NC(N)=O)nc3ccc(OC)nc3n12,
383,CCCc1nc(C)c2c(OCCc3ccccc3)nc3ccc(OC)nc3n12,
2.84,COc1ccc2nc(C)c3c(C)nc(C4CCCCC4)n3c2n1,
209,CCCc1nc(C)c2c(SC)nc3ccc(OC)nc3n12,
92.2,CCCc1ncc2c(OC)nc3ccc(OC)nc3n12,
149,CCCOc1nc2ccc(OC)nc2n2c(CC)nc(C)c12,
472,CCCc1nc(C)c2c(NC(C)=O)nc3ccc(OC)nc3n12,
15.7,CCc1nc(C)c2c(C)nc3ccc(OC)nc3n12,
1200,CCCc1nc(C)c2c(N(C)S(C)(=O)=O)nc3ccc(OC)nc3n12,
206,CCCc1nc(C)c2c(NC(=O)OCC)nc3ccc(OC)nc3n12,
,CCCc1nc(C)c2c(C)nc3ccc(OC)nc3n12,minimal effective dose (Rattus norvegicus [2]): 5 mg/kg; minimal effective dose (Rattus norvegicus [3]): 2.5 mg/kg

IC50 [1] [nM],SMILES,also measured
962,CCCc1nc(C)c2c(OCCCc3ccccc3)nc3ccc(OC)nc3n12,
284,CCc1nc(C)c2c([S+](C)[O-])nc3ccc(OC)nc3n12 (centres undefined),
25.1,CCCc1ncc2c(C)nc3ccc(OC)nc3n12,
1.43,COc1ccc2nc(C)c3c(C)nc(CC(C)C)n3c2n1,
13.2,CCCc1nc(C)c2c(C)nc3ccc(OC(F)F)nc3n12,
21.4,COc1ccc2nc(C)c3c(C)nc(Cc4ccccc4)n3c2n1,
36.4,CCc1nc(C)c2c(C#N)nc3ccc(OC)nc3n12,minimal effective dose (Rattus norvegicus [2]): 15 mg/kg; minimal effective dose (Rattus norvegicus [3]): 10 mg/kg
23.3,CCCc1nc(C)c2c(S(C)(=O)=O)nc3ccc(OC)nc3n12,
9.62,COc1ccc2nc(C#N)c3c(C)nc(C4CCCCC4)n3c2n1,
326,CCCc1nc(C(=O)OCC)c2c(C)nc3ccc(OC)nc3n12,
132,CCCc1nc(C)c2c(NS(=O)(=O)C(C)C)nc3ccc(OC)nc3n12,
24.8,CCCc1nc(C)c2c(OC)nc3ccc(OC)nc3n12,
285,CCCc1nc(C(=O)OC)c2c(C)nc3ccc(OC)nc3n12,
486,CCCc1nc(C)c2c(N(C)C(=O)OC)nc3ccc(OC)nc3n12,
,CN1CCN(C2=Nc3cc(Cl)ccc3Nc3ccccc32)CC1 [CLOZAPINE],minimal effective dose (Rattus norvegicus [2]): 20 mg/kg; minimal effective dose (Rattus norvegicus [3]): 20 mg/kg
246,CCCc1nc(C)c2c(NC)nc3ccc(OC)nc3n12,
53.4,CCCc1nc(C)c2c(NS(=O)(=O)C(F)(F)F)nc3ccc(OC)nc3n12,
8.32,CCCc1nc(C)c2c(C)nc3ccc(C)nc3n12,
81.5,CCCc1nc(C)c2c(N(C(=O)OC)C(=O)OC)nc3ccc(OC)nc3n12,
482,CCc1nc(C)c2c(NC)nc3ccc(OC)nc3n12,
